According to publication PMC11439923 (Scientific Reports, 2024):

Columns and labels:
[1] = test system: HNSCC cell lines (FaDu, Cal-27, and Ca9-22); assay: Cell viability assay; format: cell-based, human; conditions: Cal-27 and FaDu; 1 µM single agent; 48 and 72 h; MTT
Outline: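 Seeded 8 × 10^3 cells/well in 10% FBS medium: MEM for Ca9-22; high-glucose DMEM for FaDu, Cal-27, HaCaT; DMEM/F12 for HK-2. Grown 24 h at 37 °C, 5% CO2, then dosed 24, 48 or 72 h: derivatives 0.001–20 µM, parent glycoside and platinum reference 0.01–50 µM. MTT 0.5 mg/ml 4 h, formazan dissolved in DMSO, A570. IC50 by nonlinear regression. Triplicate, ≥3 independent experiments.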

FaDu spheroids = assay: Three-dimensional culture, spheroid live/dead staining; format: cell-based, human; conditions: 50 µM cisplatin, 72 h
Outline: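 FaDu seeded 500 cells/well in U-bottom ultralow-attachment plates, spheroids formed over 72 h at 37 °C, 5% CO2. Spheroids exposed 72 h to a concentration series of test compound or platinum reference. Stained 1 h with Hoechst 33342 (live) and ethidium homodimer-1 (dead), imaged by high-content system. Read-out: Hoechst/EthD-1 mean fluorescence intensity ratio. One-way ANOVA with Tukey's test.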

healthy mice = conditions: cited from earlier work
V-ATPase activity = assay: LysoTracker Red staining; format: cell-based, human; conditions: Cal-27 and FaDu; 0.1 µM; 24 h
Outline: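 Cal-27 and FaDu plated 8 × 10^3 cells/well in black 96-well plates for 24 h. Treated 24 h with test compound (0.1, 1, 2 µM) or 0.1 µM bafilomycin A1. LysoTracker 2 h, immediate fixation in 4% paraformaldehyde 20 min, DAPI 30 min at room temperature. Lysosomal fluorescence intensity quantified by high-content imaging.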

cathepsin D (CTSD) = assay: Western blot of cathepsin D; format: cell-based, human; conditions: 36 h, ECDD-S18 0.1, 1, 2 µM, bafilomycin A1 0.1 µM, vs DMSO
Outline: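 Cal-27 or FaDu seeded 5 × 10^5 cells per 60 mm dish for 24 h, treated 36 h with test compound (0.1, 1, 2 µM), 0.1 µM bafilomycin A1 or DMSO. RIPA lysates run on SDS-PAGE, transferred to PVDF, blocked in 5% milk 1 h. Probed overnight at 4 °C for pro/mature cathepsin D, N-cadherin, GAPDH; HRP secondary, ECL on film. Densitometry normalised to GAPDH, fold change versus untreated.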

CTSD mRNA = assay: Quantitative RT-PCR of CTSD; format: cell-based, human; conditions: 36 h, ECDD-S18 0.1, 1, 2 µM, bafilomycin A1 0.1 µM, vs DMSO
[2] = test system: E-cadherin mRNA and protein; assay: E-cadherin expression; format: cell-based, human; conditions: Cal-27 and FaDu; 36 h; ECDD-S18 0.1, 1, 2 µM, bafilomycin A1 0.1 µM

SMILES | cell viability [1] | Live/dead cell ratio (Hoechst 33342 to EthD-1) (FaDu spheroids) | WBC and RBC levels (healthy mice) | body weight loss (healthy mice) | LysoTracker red fluorescence intensity relative to DMSO control (V-ATPase activity) | protein expression of mature CTSD (cathepsin D (CTSD); Cal-27) | protein expression of mature CTSD (cathepsin D (CTSD); FaDu) | mRNA expression of CTSD (CTSD mRNA; Cal-27) | mRNA expression of CTSD (CTSD mRNA; FaDu) | expression of E-cadherin mRNA and protein [2]
N.N.[Cl][Pt][Cl] [Cisplatin] | slight suppression | significantly reduced | marked decrease | 30–40% |  |  |  |  |  | 
CO/C1=C\C(C)=C\[C@@H](C)[C@@H](O)[C@@H](C)C/C(C)=C/C=C/[C@H](OC)[C@@H]([C@@H](C)[C@@H](O)[C@H](C)[C@@]2(O)C[C@@H](O)[C@H](C)[C@@H](C(C)C)O2)OC1=O [bafilomycin A1] |  |  |  |  | significantly decreased | downregulated | downregulated | significantly decreased | significantly decreased | no effect
